Results reported in paper PMC5771863 (Anesthesiology, 2018).

What was measured:
Assay type in all cases: cell-based
[1] = molecular target: T1, α1β3L297Cγ2L GABAA receptors (Homo sapiens, UniProt P14867+P28472, L322C); test: Substituted cysteine modification-protection; conditions: pCMBS + maximal GABA
[2] = molecular target: T2, α1β3F293Cγ2L GABAA receptors (Homo sapiens, UniProt P14867+P28472, F318C); test: Substituted cysteine modification-protection; conditions: pCMBS + maximal GABA, initial concentrations, 10 μM ALX
T2 sequence (P14867 28-456): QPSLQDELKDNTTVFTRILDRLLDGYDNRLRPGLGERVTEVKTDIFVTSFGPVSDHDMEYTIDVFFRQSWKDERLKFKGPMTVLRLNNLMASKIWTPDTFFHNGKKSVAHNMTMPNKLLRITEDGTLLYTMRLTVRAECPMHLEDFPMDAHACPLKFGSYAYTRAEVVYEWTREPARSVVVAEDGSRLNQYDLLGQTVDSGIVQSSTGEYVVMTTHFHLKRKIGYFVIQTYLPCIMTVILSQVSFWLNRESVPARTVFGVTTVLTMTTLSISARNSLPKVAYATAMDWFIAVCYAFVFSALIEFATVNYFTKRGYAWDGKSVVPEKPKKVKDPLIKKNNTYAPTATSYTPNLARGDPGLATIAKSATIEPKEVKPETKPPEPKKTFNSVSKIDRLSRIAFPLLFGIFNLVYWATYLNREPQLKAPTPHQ
T2 sequence (P28472 26-473 F318C): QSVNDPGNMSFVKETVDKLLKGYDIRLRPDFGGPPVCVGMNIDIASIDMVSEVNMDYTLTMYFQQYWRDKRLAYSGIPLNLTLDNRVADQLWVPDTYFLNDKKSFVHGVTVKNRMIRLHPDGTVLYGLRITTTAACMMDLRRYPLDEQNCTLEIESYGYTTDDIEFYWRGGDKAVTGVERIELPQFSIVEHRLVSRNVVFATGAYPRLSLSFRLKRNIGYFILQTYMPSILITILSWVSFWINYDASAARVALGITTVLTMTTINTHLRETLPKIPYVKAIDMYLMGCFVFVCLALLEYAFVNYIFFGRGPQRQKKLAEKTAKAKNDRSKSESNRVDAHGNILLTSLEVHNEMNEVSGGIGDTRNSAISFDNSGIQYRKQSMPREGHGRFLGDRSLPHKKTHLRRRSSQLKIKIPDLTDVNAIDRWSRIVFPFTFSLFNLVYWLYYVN
T2 sequence (P18507 40-475 partner): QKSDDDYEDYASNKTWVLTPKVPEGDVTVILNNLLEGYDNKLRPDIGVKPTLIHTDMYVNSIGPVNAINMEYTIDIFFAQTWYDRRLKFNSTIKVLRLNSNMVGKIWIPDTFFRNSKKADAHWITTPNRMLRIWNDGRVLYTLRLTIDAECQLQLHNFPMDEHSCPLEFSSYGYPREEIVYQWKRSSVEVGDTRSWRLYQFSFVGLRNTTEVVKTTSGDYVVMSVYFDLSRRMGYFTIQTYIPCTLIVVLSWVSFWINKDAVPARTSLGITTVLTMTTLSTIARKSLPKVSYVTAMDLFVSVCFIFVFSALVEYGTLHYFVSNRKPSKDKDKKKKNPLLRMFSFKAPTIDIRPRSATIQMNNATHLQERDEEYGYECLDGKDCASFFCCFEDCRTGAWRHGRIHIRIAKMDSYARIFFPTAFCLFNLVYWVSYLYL

[3] = molecular target: wild-type α1β3γ2L GABAA receptors (Homo sapiens, UniProt P14867+P28472); conditions: […] ETO, 5 μM PRO, […] ALX (2 x EC50 tadpole LoRR)
wild-type α1β3γ2L GABAA receptors, sequence (P14867 28-456): as the sequence (P14867 28-456) above
wild-type α1β3γ2L GABAA receptors, sequence (P28472 26-473): as the sequence (P28472 26-473 F318C) above, with C293F counted along it
wild-type α1β3γ2L GABAA receptors, sequence (P18507 40-475 partner): as the sequence (P18507 40-475 partner) above

[4] = molecular target: α1β3M286Cγ2L GABAA receptors (Homo sapiens, UniProt P14867+P28472, M311C); test: Functional effect of pCMBS exposure
[5] = molecular target: α1β3γ2L GABAA receptors (wild-type) (Homo sapiens, UniProt P14867+P28472); test: Functional effect of pCMBS exposure
[6] = molecular target: α1β3T262Cγ2L GABAA receptors (Homo sapiens, UniProt P14867+P28472, T287C); test: Functional effect of pCMBS exposure
[7] = molecular target: α1β3E298Cγ2L GABAA receptors (Homo sapiens, UniProt P14867+P28472, E323C); test: Functional effect of pCMBS exposure
[8] = molecular target: T1, α1β3L297Cγ2L GABAA receptors; test: Functional effect of pCMBS exposure
[9] = molecular target: α1β3G287Cγ2L GABAA receptors (Homo sapiens, UniProt P14867+P28472, G312C); test: Functional effect of pCMBS exposure
[10] = molecular target: T3, α1β3V290Cγ2L GABAA receptors (Homo sapiens, UniProt P14867+P28472, V315C); test: Functional effect of pCMBS exposure
[11] = molecular target: T4, α1β3F301Cγ2L GABAA receptors (Homo sapiens, UniProt P14867+P28472, F326C); test: Functional effect of pCMBS exposure
[12] = molecular target: α1β3T266Cγ2L GABAA receptors (Homo sapiens, UniProt P14867+P28472, T291C); test: Functional effect of pCMBS exposure
[13] = molecular target: α1β3F289Cγ2L GABAA receptors (Homo sapiens, UniProt P14867+P28472, F314C); test: Functional effect of pCMBS exposure
[14] = molecular target: α1β3M283Cγ2L GABAA receptors (Homo sapiens, UniProt P14867+P28472, M308C); test: Functional effect of pCMBS exposure
[15] = molecular target: T2, α1β3F293Cγ2L GABAA receptors; test: Functional effect of pCMBS exposure
[16] = molecular target: T2, α1β3F293Cγ2L GABAA receptors; conditions: control modification conditions
[17] = molecular target: β3 subunits with Y284C mutations co-expressed with α1 and γ2L (Homo sapiens, UniProt P14867+P28472, Y309C); test: GABA-activated currents, two-electrode voltage clamp in Xenopus oocytes; conditions: β3Y284C co-expressed with α1 and γ2L in Xenopus oocytes
Summary of the method: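 Human α1 and γ2L were co-expressed with mutant β3 from mRNA (1:1:5, ~50 ng per oocyte) over 48 to 72 hours at 17 °C in ND96. […] A current of ≥ 0.5 μA was required for further experiments.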

[18] = molecular target: α1T237Cβ3γ2L GABAA receptors (Homo sapiens, UniProt P14867+P28472, T264C); test: Substituted cysteine modification-protection; conditions: 10 μM ALX, 10 μM ETO
[19] = molecular target: T4, α1β3F301Cγ2L GABAA receptors; test: Substituted cysteine modification-protection; conditions: pCMBS + maximal GABA, 10 to 20 μM ALX, 10 to 20 μM ETO
[20] = molecular target: GABAA receptors with α1Q242C mutation (Homo sapiens, UniProt P14867+P28472, Q269C); test: Receptor sensitivity to anesthetics; conditions: authors' unpublished data
[21] = molecular target: T3, α1β3V290Cγ2L GABAA receptors
[22] = low concentrations of anesthetics

T1 sequence (P14867 28-456): as the sequence (P14867 28-456) above
T1 sequence (P28472 26-473 L322C): as the sequence (P28472 26-473 F318C) above, with C293F, L297C counted along it
T1 sequence (P18507 40-475 partner): as the sequence (P18507 40-475 partner) above

CC(C)c1cccc(C(C)C)c1O [PRO, 2,6-diisopropylphenol]
effect on apparent rate of pCMBS modification [1, 22]: unaffected | effect on apparent rate of pCMBS modification [2]: accelerated | enhancement of gating of receptors activated with EC5 GABA [3]: similarly enhance

O=S(=O)([O-])c1cc[c]([Hg][Cl])cc1.[Na+] [pCMBS, Para-chloromercuribenzenesulfonic acid sodium salt]
Maximal Effect of pCMBS Modification (range): ↑ lo/hi GABA response [4]: ↑ lo/hi GABA response (5.8 to 7.8-fold) | Maximal Effect of pCMBS Modification (range) [5]: No effect | effect of pCMBS exposure on receptor function ([5]; pCMBS at 1 mM for 60 s): unaffected | Maximal Effect of pCMBS Modification (range): Reduce max current [6]: Reduce max current (95–99%) | effect of pCMBS exposure on activation by GABA ([6]; low and high GABA): similarly reduced activation by both low and high GABA | Maximal Effect of pCMBS Modification (range): ↑ lo/hi GABA response [7]: ↑ lo/hi GABA response (3.5 to 5.5-fold) | Maximal Effect of pCMBS Modification (range): ↑ lo/hi GABA response [8]: ↑ lo/hi GABA response (5.5 to 7.2-fold) | Maximal Effect of pCMBS Modification (range): ↑ lo/hi GABA response [9]: ↑ lo/hi GABA response (2.3 to 3.5-fold) | Maximal Effect of pCMBS Modification (range): ↑ lo/hi GABA response [10]: ↑ lo/hi GABA response (2.3 to 3.1-fold) | Maximal Effect of pCMBS Modification (range): ↑ lo/hi GABA response [11]: ↑ lo/hi GABA response (3.8 to 4.9-fold) | Maximal Effect of pCMBS Modification (range): ↑ lo/hi GABA response [12]: ↑ lo/hi GABA response (10 to 13-fold) | Maximal Effect of pCMBS Modification (range): ↑ lo/hi GABA response [13]: ↑ lo/hi GABA response (2.8 to 4.0-fold) | Maximal Effect of pCMBS Modification (range) [14]: No effect | Maximal Effect of pCMBS Modification (range): ↑ lo/hi GABA response [15]: ↑ lo/hi GABA response (2.6 to 4.3-fold)

NCCCC(=O)O [GABA, γ-Aminobutyric acid]
fraction of receptors activated by maximal GABA [16]: about 16% | GABA-activated currents [17]: No GABA-activated currents were detected

CCOC(=O)c1cncn1[C@H](C)c1ccccc1 [ETO, R-Etomidate]
effect on pCMBS modification rates [18]: inhibited modification | effect on apparent rate of pCMBS modification [19]: unaffected | effect on apparent rate of pCMBS modification ([1]; 50 μM ALX vs. 50 μM ETO): inhibition by ALX, but not ETO | effect on apparent rate of pCMBS modification [1, 22]: unaffected | effect on apparent rate of pCMBS modification [2]: accelerated | receptor sensitivity to anesthetic [20]: insensitivity to ALX, but not to ETO | enhancement of gating of receptors activated with EC5 GABA [3]: similarly enhance

C=CCC1(c2cccc(C3(C(F)(F)F)N=N3)c2)C(=O)NC(=O)N(C)C1=O (stereo not drawn) [mTFD-MPAB, R-allyl-m-trifluoromethyl-mephobarbital]
effect on apparent rate of pCMBS modification [21]: unaffected
